{
  "source": "paper PMC9579399",
  "about": "(Clinical and Translational Science, 2022)",
  "system": "healthy Chinese male subjects",
  "assay": "Safety evaluation",
  "assay_type": "in vivo, human",
  "conditions": "n = 49 per group",
  "how_it_was_run": "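AEs recorded throughout the study by investigators, including laboratory tests (hematology, biochemistry, urinalysis), vital signs, physical exams, 12-lead ECG and injection site reactions. Subjects with AEs followed until return to normal or baseline. Incidence calculated as subjects with at least one AE divided by total subjects.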",
  "data": [
    {"smiles": "CCCCCCCCCCCCCCCC(=O)N[C@@H](CCC(=O)NCCCC[C@H](NC(=O)[C@H](C)NC(=O)[C@H](C)NC(=O)[C@H](CCC(N)=O)NC(=O)CNC(=O)[C@H](CCC(=O)O)NC(=O)[C@H](CC(C)C)NC(=O)[C@H](Cc1ccc(O)cc1)NC(=O)[C@H](CO)NC(=O)[C@H](CO)NC(=O)[C@@H](NC(=O)[C@H](CC(=O)O)NC(=O)[C@H](CO)NC(=O)[C@@H](NC(=O)[C@H](Cc1ccccc1)NC(=O)[C@@H](NC(=O)CNC(=O)[C@H](CCC(=O)O)NC(=O)[C@H](C)NC(=O)[C@@H](N)Cc1cnc[nH]1)[C@@H](C)O)[C@@H](C)O)C(C)C)C(=O)N[C@@H](CCC(=O)O)C(=O)N[C@@H](Cc1ccccc1)C(=O)N[C@H](C(=O)N[C@@H](C)C(=O)N[C@@H](Cc1c[nH]c2ccccc12)C(=O)N[C@@H](CC(C)C)C(=O)N[C@H](C(=O)N[C@@H](CCCNC(=N)N)C(=O)NCC(=O)N[C@@H](CCCNC(=N)N)C(=O)NCC(=O)O)C(C)C)[C@@H](C)CC)C(=O)O", "note": "[Victoza, Liraglutide]", "values": [
      {"measurement": "incidence of AEs", "setting": "percentage of subjects with at least one AE", "value": 32.7, "unit": "%"},
      {"measurement": "incidence of TRAEs", "setting": "percentage of subjects with at least one TRAE", "value": 24.5, "unit": "%"},
      {"measurement": "Number of events (AEs)", "setting": "single 0.6 mg s.c.", "value": 19},
      {"measurement": "Number of events (TRAEs)", "setting": "single 0.6 mg s.c.", "value": 12}
    ]}
  ]
}
